Consider 4 molecules from ChEMBL document CHEMBL1132544, “Synthesis and biological evaluation of novel prodrugs of anthracyclines for selective activation by the tumor-associated protease plasmin” (1999).

In brackets after ≈: the same amount, converted by molar mass.

Holding throughout (format): functional
The subject of one experiment is A498. The experiment is described as follows: Cytotoxicity against A 498 tumor cell line. The following applies: Homo sapiens, read-out: ID50 (the source's name). The method in brief: (§1)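 Seven human tumour lines, continuous exposure to (pro)drug for 5 days, antiproliferative effect read by microculture sulforhodamine B (SRB) assay. ID50 = concentration giving 50% inhibition of cell growth relative to untreated control cultures, in ng/mL.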

In another experiment the test system is EVSA-T. The experiment is described as follows: Cytotoxicity against EVSA-T tumor cell line. The note with it: Homo sapiens, read-out: ID50 (the source's name). The method, boiled down: as §1
Experiment [1] in a line: Cytotoxicity against M19 tumor cell line. The following applies: Homo sapiens; read-out: ID50 (the source's name). The method in brief:
as §1

In a further experiment the test system is NCI-H226. The experiment is described as follows: Cytotoxicity against H 226 tumor cell line. The following applies: Homo sapiens, read-out: ID50 (the source's name). The method in brief: as §1
The test system of a further experiment is MCF7. The experiment is described as follows: Cytotoxicity against MCF-7 tumor cell line. The note with it: Homo sapiens, read-out: ID50 (the source's name). The method, boiled down: as §1
The next experiment relates to WiDr. Description: Cytotoxicity against WIDR tumor cell line. The note with it: Homo sapiens, read-out: ID50 (the source's name). The method, boiled down:
as §1

For a further experiment, the system named is IGROV-1. Description: Cytotoxicity against IGROV tumor cell line. The following applies: Homo sapiens, read-out: ID50 (the source's name). The method, boiled down: as §1

On to `COc1cccc2c1C(=O)c1c(O)c3c(c(O)c1C2=O)C[C@@](O)(C(=O)CO)C[C@@H]3OC1CC(NC(=O)OCc2ccc(NC(=O)[C@H](CCCCN)NC(=O)[C@H](Cc3ccccc3)NC(=O)[C@@H](C)N)cc2)C(O)C(C)O1.Cl.Cl` (stereo partly drawn), for which the IC50 worked out at 0.473 µg/mL with A498; 0.141 µg/mL in the experiment on EVSA-T; 0.437 µg/mL in experiment [1]; 0.896 µg/mL in the experiment on NCI-H226; 0.176 µg/mL with MCF7; 0.413 µg/mL with WiDr. Also, the IC50 in the experiment with IGROV-1 is 0.59 µg/mL.

Take `COc1cccc2c1C(=O)c1c(O)c3c(c(O)c1C2=O)C[C@@](O)(C(C)=O)C[C@@H]3OC1CC(NC(=O)OCc2ccc(NC(=O)[C@H](CCCCN)NC(=O)[C@H](Cc3ccccc3)NC(=O)[C@@H](C)N)cc2)C(O)C(C)O1.Cl.Cl` (stereo partly drawn): the IC50 amounted to 1.16 µg/mL with A498; 1.2 µg/mL in the experiment on EVSA-T; 1.58 µg/mL in experiment [1]; 1.7 µg/mL in the experiment on NCI-H226; 1.21 µg/mL with MCF7; 2.15 µg/mL with WiDr. For the same molecule, the IC50 in the experiment with IGROV-1 is 0.225 µg/mL.

As for `COc1cccc2c1C(=O)c1c(O)c3c(c(O)c1C2=O)C[C@@](O)(C(C)=O)C[C@@H]3O[C@H]1C[C@H](N)[C@H](O)[C@H](C)O1` [DAUNORUBICIN], the IC50 came to 0.487 µg/mL (≈ 0.923 µM) in the experiment on A498; 0.048 µg/mL (≈ 0.091 µM) with EVSA-T; 0.309 µg/mL (≈ 0.586 µM) in experiment [1]; 0.243 µg/mL (≈ 0.461 µM) in the experiment on NCI-H226; 0.329 µg/mL (≈ 0.624 µM) in the experiment with MCF7; 0.038 µg/mL (≈ 0.072 µM) in the experiment on WiDr. For the same molecule, the IC50 with IGROV-1 is 0.113 µg/mL (≈ 0.214 µM).

Take `COc1cccc2c1C(=O)c1c(O)c3c(c(O)c1C2=O)C[C@@](O)(C(=O)CO)C[C@@H]3O[C@H]1C[C@H](N)[C@H](O)[C@H](C)O1` [DOXORUBICIN]: the IC50 was found to be 0.09 µg/mL (≈ 0.166 µM) with A498; 0.008 µg/mL (≈ 0.0147 µM) with EVSA-T; 0.016 µg/mL (≈ 0.0294 µM) in experiment [1]; 0.199 µg/mL (≈ 0.366 µM) in the experiment on NCI-H226; 0.01 µg/mL (≈ 0.0184 µM) in the experiment with MCF7; 0.011 µg/mL (≈ 0.0202 µM) in the experiment on WiDr. In addition, in the experiment with IGROV-1, the IC50 amounted to 0.06 µg/mL (≈ 0.11 µM).
